The results in this text go back to ChEMBL document CHEMBL1136404, “Synthesis and biological evaluation of new UDP-GalNAc analogues for the study of polypeptide-alpha-GalNAc-transferases” (Bioorg Med Chem Lett, 2003).

The term inhibition denotes the relative decrease from the control value, in per cent. A higher inhibition goes with a strong effect.

A short description of experiment [1]: Inhibitory activity against GalNAc transferase 1 at a concentration of 1000 uM. The essentials:
(§1)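 Bovine ppGalNAc-T1 (EC 2.4.1.41), secreted 6His-tagged protein from baculovirus-infected insect cells, Ni-NTA purified (0.5 U/mg). Stopped with ice-cold water; glycopeptide recovered on C18 cartridge, eluted with methanol, scintillation counted. Inhibition reported as relative %.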

A short description of experiment [2]: Inhibitory activity against GalNAc transferase 1 at a concentration of 20 uM. In short, it runs like this: as §1
Experiment [3] in a line: Inhibitory activity against GalNAc transferase 1 at a concentration of 200 uM. In short, it runs like this: as §1

As for `CC(=O)N[C@@H]1[C@H](OP(=O)(O)OP(=O)(O)OC[C@H]2O[C@@H](n3ccc(=O)[nH]c3=O)[C@H](O)[C@@H]2O)O[C@@H](CO)[C@H](O)[C@H]1O`, the figures for the inhibition in experiment [1], in experiment [2] and in experiment [3] were 79%, 0% and 39%, respectively.

For the molecule `COC1C(CO)OC(OP(=O)(O)OP(=O)(O)OC[C@H]2OC(n3ccc(=O)[nH]c3=O)[C@H](O)[C@@H]2O)C(NC(C)=O)C1O` (some centres not stated), the inhibition in experiment [1] came to 72%; in experiment [2], 0%; in experiment [3], 7%.

With `COC1C(O)C(CO)OC(OP(=O)(O)OP(=O)(O)OC[C@H]2OC(n3ccc(=O)[nH]c3=O)[C@H](O)[C@@H]2O)C1NC(C)=O` (some centres not stated), the inhibition in experiment [1] amounted to 74%; in experiment [2], 0%; in experiment [3], 30%.

For `COCC1OC(OP(=O)(O)OP(=O)(O)OC[C@H]2OC(n3ccc(=O)[nH]c3=O)[C@H](O)[C@@H]2O)C(NC(C)=O)C(O)C1O` (some centres not stated), the results for the inhibition in experiment [1], in experiment [2] and in experiment [3] were 76%, 0% and 17%, respectively.
